Columns and labels:
[1] = target: T1, Lysosomal thioesterase PPT2 (Mus musculus) (UniProt O35448); conditions: Neuro2a, 3 nM
T1 sequence (whole entry): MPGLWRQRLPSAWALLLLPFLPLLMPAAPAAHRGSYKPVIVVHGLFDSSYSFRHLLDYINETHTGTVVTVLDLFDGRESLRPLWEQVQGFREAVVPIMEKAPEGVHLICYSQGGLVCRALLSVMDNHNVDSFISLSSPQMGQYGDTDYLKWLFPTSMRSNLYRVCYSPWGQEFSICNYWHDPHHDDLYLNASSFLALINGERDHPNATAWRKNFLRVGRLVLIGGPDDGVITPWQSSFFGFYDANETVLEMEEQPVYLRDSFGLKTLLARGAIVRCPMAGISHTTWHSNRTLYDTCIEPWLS

[2] = target: T2, Monoacylglycerol lipase ABHD6 (Mus musculus) (UniProt Q8R2Y0); test: Inhibition of ABHD6 in FP-rhodamine-labelled mouse brain membrane at 1 nM preincubated for 30 mins followed by FP-rhodamine labelling measured after 30 mins by gel-based competitive ABPP assay; assay type: tissue-based
T2 sequence (whole entry): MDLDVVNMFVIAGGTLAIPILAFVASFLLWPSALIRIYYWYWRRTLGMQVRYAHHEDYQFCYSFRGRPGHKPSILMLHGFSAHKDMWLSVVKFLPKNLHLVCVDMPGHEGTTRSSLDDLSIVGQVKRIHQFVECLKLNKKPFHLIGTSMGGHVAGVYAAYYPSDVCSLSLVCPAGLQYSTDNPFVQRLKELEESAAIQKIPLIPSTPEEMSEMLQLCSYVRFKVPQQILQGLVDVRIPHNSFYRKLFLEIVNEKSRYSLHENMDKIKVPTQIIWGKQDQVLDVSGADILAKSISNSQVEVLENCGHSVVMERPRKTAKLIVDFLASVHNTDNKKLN
Outline: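 Mouse brain membrane proteome (1 mg/mL) preincubated with compound for 30 min at 37 °C, then labelled with FP-rhodamine or HT-01 (1 μM final) for 30 min at 37 °C. Quenched in SDS loading buffer, run on 10% SDS-PAGE and scanned for in-gel fluorescence. Bands assigned by gel migration.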

[3] = target: T3, Protein phosphatase methylesterase 1 (Mus musculus) (UniProt Q8BVQ5); conditions: Neuro2a, 3 nM
T3 sequence (whole entry): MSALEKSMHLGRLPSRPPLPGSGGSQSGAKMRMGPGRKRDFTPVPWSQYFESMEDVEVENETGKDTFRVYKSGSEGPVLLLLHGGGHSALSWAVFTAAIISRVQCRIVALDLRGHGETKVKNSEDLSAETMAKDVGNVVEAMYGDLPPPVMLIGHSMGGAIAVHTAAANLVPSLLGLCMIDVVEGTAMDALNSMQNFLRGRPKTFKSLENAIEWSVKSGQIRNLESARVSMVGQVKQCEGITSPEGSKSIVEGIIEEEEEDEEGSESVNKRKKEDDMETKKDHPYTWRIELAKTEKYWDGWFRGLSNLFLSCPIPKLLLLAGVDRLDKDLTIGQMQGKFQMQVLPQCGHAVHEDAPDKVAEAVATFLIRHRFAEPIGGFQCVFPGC

[4] = target: T4, Serine beta-lactamase-like protein LACTB, mitochondrial (Mus musculus) (UniProt Q9EP89); conditions: Neuro2a, 3 nM
T4 sequence (whole entry): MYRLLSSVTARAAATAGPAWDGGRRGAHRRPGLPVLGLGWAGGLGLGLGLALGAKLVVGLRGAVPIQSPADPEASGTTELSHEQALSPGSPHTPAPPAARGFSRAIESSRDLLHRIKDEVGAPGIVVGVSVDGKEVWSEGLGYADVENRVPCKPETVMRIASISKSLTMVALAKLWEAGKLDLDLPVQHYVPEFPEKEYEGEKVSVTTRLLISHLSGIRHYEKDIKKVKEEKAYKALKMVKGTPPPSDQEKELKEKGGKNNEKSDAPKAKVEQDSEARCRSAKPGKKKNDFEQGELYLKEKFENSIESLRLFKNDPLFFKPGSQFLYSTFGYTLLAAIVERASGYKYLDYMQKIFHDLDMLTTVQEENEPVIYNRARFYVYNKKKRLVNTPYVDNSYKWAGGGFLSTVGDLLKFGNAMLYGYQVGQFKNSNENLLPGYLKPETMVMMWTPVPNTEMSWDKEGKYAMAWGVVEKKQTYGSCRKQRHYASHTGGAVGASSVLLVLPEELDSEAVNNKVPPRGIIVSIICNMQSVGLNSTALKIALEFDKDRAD

[5] = target: T5, Fatty-acid amide hydrolase 1 (Mus musculus) (UniProt O08914); conditions: Neuro2a, 3 nM
T5 sequence (whole entry): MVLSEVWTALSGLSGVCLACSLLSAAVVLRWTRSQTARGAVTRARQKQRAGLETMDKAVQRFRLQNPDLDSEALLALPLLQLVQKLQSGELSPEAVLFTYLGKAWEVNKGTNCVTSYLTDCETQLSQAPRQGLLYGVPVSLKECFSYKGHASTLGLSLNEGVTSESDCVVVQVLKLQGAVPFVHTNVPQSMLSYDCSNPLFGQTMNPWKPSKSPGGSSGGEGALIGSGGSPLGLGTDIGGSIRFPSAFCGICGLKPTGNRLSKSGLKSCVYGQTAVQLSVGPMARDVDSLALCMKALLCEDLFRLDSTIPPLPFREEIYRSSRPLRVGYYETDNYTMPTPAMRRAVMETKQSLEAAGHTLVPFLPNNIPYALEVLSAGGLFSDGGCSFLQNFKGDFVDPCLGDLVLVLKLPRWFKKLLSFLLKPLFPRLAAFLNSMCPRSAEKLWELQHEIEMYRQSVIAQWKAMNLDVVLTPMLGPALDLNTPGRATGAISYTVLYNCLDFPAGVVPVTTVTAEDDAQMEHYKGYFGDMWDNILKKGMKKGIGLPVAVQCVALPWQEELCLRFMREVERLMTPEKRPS

[6] = target: T6, Lysophosphatidylserine lipase ABHD12 (Mus musculus) (UniProt Q99LR1); conditions: Neuro2a, 3 nM
T6 sequence (whole entry): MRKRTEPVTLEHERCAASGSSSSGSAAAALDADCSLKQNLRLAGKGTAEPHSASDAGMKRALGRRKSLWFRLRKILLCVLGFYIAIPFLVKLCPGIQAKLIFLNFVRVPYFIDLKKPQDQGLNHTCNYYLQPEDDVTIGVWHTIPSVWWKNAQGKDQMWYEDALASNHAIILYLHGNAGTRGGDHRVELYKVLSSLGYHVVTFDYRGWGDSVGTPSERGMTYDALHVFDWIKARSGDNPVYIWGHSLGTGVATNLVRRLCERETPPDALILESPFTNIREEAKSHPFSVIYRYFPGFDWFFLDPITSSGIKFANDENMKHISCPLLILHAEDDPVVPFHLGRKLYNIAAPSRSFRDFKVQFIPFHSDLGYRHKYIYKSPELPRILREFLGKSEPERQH

Row | Compound | inhibition [1] [%] | inhibition [2] [%] | inhibition [3] [%] | inhibition [4] [%] | inhibition [5] [%] | inhibition [6] [%]
1 | O=C(c1cccc(-c2ccc(-c3cn(C(=O)N4CCCCC4c4ccccc4)nn3)cc2)c1)N1CCCCC1 (racemic) | < 50 | 51 | < 50 | < 50 | < 50 | < 50
2 | O=C(N1CCCCC1c1ccccc1)n1cc(-c2ccc(-c3cccc(CO)c3)cc2)nn1 (racemic) | < 50 | 29 | < 50 | < 50 | < 50 | < 50
3 | O=C(O)c1cccc(-c2ccc(-c3cn(C(=O)N4CCCCC4Cc4ccccc4)nn3)cc2)c1 (racemic) | < 50 | 62 | < 50 | < 50 | < 50 | < 50

— ChEMBL document CHEMBL3259629, “Discovery and optimization of piperidyl-1,2,3-triazole ureas as potent, selective, and in vivo-active inhibitors of α/β-hydrolase domain containing 6 (ABHD6)” (J Med Chem, 2013)
